{"data": "Results pooled from the literature", "CCR2": "C-C chemokine receptor type 2 (CCR2, Homo sapiens, UniProt P41597)", "SIRT6": "NAD-dependent protein deacylase sirtuin-6 (SIRT6, Homo sapiens, UniProt Q8N6T7)", "HTR6": "5-hydroxytryptamine receptor 6 (HTR6, Homo sapiens, UniProt P50406)", "Plasmepsin II": "Plasmepsin II (Plasmodium falciparum, UniProt P46925)", "Adra1a": "Alpha-1A adrenergic receptor (Adra1a, Rattus norvegicus, UniProt P43140)", "PTAFR": "Platelet-activating factor receptor (PTAFR, Homo sapiens, UniProt P25105)", "note": "Lines come from different studies, so protocols differ."}
{"SMILES": "CN(Cc1ccc(NC(=O)C2=Cc3cc(-c4ccc(OCCCF)cc4)ccc3CCC2)cc1)C1CCOCC1", "target": "CCR2", "test": "ligand displacement, radioligand", "setting": "1 µM, cell membranes", "inhibition [%]": 48}
{"SMILES": "COc1cc2c3c(c1OCc1ccc(Br)cc1)-c1cc4c(cc1CC3N(C)CC2c1ccccc1)OCO4 (centres unmarked)", "target": "5-hydroxytryptamine receptor 7 (HTR7, Homo sapiens, UniProt P34969)", "test": "ligand displacement, radioligand", "setting": "10 µM", "inhibition [%]": -22.6}
{"SMILES": "O=C(NO)c1ccc(C(=O)NOCc2ccc(C(F)(F)F)cc2)cc1", "target": "SIRT6", "test": "enzyme activity, inhibitor, fluorescence", "setting": "100 µM", "inhibition [%]": 93.3}
{"SMILES": "CC1=NN(c2ccccc2)CC1", "target": "NADPH oxidase 4 (NOX4, Homo sapiens, UniProt Q9NPH5)", "test": "enzyme activity, inhibitor, fluorescence", "setting": "100 µM, cell membranes", "inhibition [%]": "> 40"}
{"SMILES": "NC(=O)c1ccc(C(=O)NOCc2cccc3ccccc23)cc1", "target": "SIRT6", "test": "enzyme activity, inhibitor, fluorescence", "setting": "100 µM", "inhibition [%]": 92.2}
{"SMILES": "Cc1ccc(CNC(=O)[C@H](CCc2ccccc2)NC(=O)[C@H](CCc2ccccc2)NC(=O)[C@H](CCc2ccccc2)NC(=O)c2cnc(C)cn2)cc1", "target": "Cathepsin B (CTSB, Homo sapiens, UniProt P07858)", "test": "enzyme activity, inhibitor", "setting": "100 µM", "inhibition [%]": -15}
{"SMILES": "C1=CSC(=C2SC=CS2)S1", "target": "Ubiquitin carboxyl-terminal hydrolase 14 (USP14, Homo sapiens, UniProt P54578)", "test": "enzyme activity, inhibitor", "setting": "17 µM", "inhibition [%]": 54}
{"SMILES": "CCCNc1nc2ccccc2n1Cc1ccc(Cl)cc1", "target": "HTR6", "test": "ligand displacement", "setting": "10 µM", "inhibition [%]": 36.6}
{"SMILES": "O=[N+]([O-])c1ccc(N2CCN(CCC(O)c3ccc(F)cc3)CC2)c(C(F)(F)F)c1 (centres unmarked)", "target": "Plasmepsin II", "test": "enzyme activity, inhibitor", "setting": "5 µM", "inhibition [%]": 0}
{"SMILES": "O=C(NCCNC(=O)c1n[nH]c(=O)c2ccccc12)c1cccc(CN2C(=O)CNC2=O)c1", "target": "Poly [ADP-ribose] polymerase 2 (PARP2, Homo sapiens, UniProt Q9UGN5)", "test": "enzyme activity, inhibitor", "setting": "0.5 µM", "inhibition [%]": "~50"}
{"SMILES": "NCc1cccc(C(=O)NOCc2ccc(C(F)(F)F)cc2)c1", "target": "SIRT6", "test": "enzyme activity, inhibitor, fluorescence", "setting": "100 µM", "inhibition [%]": 72.2}
{"SMILES": "C/C(=C\\C(=O)OCCCCCCCCC(=O)O)C[C@@H]1OC[C@H](C[C@@H]2O[C@H]2[C@@H](C)[C@H](C)O)[C@@H](O)[C@H]1O", "target": "C-C chemokine receptor type 5 (CCR5, Homo sapiens, UniProt P51681)", "test": "calcium signal, antagonist", "test system": "U87/CD4/CCR5", "setting": "100 µM", "inhibition [%]": 96}
{"SMILES": "NC(=O)c1ccc(C(=O)NOCc2ccc(Sc3ccccc3Cl)c(C(F)(F)F)c2)cc1", "target": "SIRT6", "test": "enzyme activity, inhibitor, fluorescence", "setting": "100 µM", "inhibition [%]": 99.1}
{"SMILES": "Ic1cccc2cnccc12", "target": "Adra1a", "test": "ligand displacement, radioligand", "setting": "10 µM", "inhibition [%]": 9}
{"SMILES": "CCN(Cc1ccccc1C(F)(F)F)C(=O)C1CCN(S(=O)(=O)c2ccc3[nH]ncc3c2)CC1", "target": "Adra1a", "test": "ligand displacement, radioligand", "setting": "10 µM", "inhibition [%]": 12}
{"SMILES": "O=C(NOCc1ccc(C(F)(F)F)cc1)c1ccc(-c2nn[nH]n2)cc1", "target": "SIRT6", "test": "enzyme activity, inhibitor, fluorescence", "setting": "100 µM", "inhibition [%]": 4.2}
{"SMILES": "O=c1c2ccccc2c(Cc2ccc(Cl)cc2)nn1C1CCCNCC1 (centres unmarked)", "target": "Sodium channel protein type 5 subunit alpha (SCN5A, Homo sapiens, UniProt Q14524)", "test": "ion current, inhibitor, patch clamp", "test system": "CHO", "setting": "10 µM", "inhibition [%]": 62}
{"SMILES": "COC(=O)c1ccc(C(=O)NOCc2ccccc2)cc1", "target": "SIRT6", "test": "enzyme activity, inhibitor, fluorescence", "setting": "100 µM", "inhibition [%]": 52.2}
{"SMILES": "CN(Cc1ccc(NC(=O)C2=Cc3cc(-c4ccc(OCCCO)cc4)ccc3CCC2)cc1)C1CCOCC1", "target": "CCR2", "test": "ligand displacement, radioligand", "setting": "1 µM, cell membranes", "inhibition [%]": 51}
{"SMILES": "CCN(CC)c1ccc(C2Nc3ccc(C(=O)c4ccccc4)cc3NC3=C2C(=O)CC(C)(C)C3)cc1 (centres unmarked)", "target": "HTR6", "test": "ligand displacement, radioligand", "setting": "10 µM", "inhibition [%]": 30}
{"SMILES": "Cc1ccc(Sc2ccc(CONC(=O)c3ccc(C(N)=O)cc3)cc2C(F)(F)F)cc1", "target": "SIRT6", "test": "enzyme activity, inhibitor, fluorescence", "setting": "100 µM", "inhibition [%]": 98.6}
{"SMILES": "O=[N+]([O-])c1ccc(N2CCN(CCC(O)c3csc4ccc(F)cc34)CC2)c(C(F)(F)F)c1 (centres unmarked)", "target": "Plasmepsin II", "test": "enzyme activity, inhibitor", "setting": "5 µM", "inhibition [%]": 13}
{"SMILES": "CC/C(=N\\NC(=O)NCc1cccc(O)c1)c1ccc(O)c(C)c1O", "target": "ALK tyrosine kinase receptor (ALK, Homo sapiens, UniProt Q9UM73, L1196M)", "test": "enzyme activity, inhibitor", "setting": "0.1 µM", "inhibition [%]": 3}
{"SMILES": "NC(=O)c1ccc(C(=O)NOCc2ccc(Sc3cccc(F)c3)c(C(F)(F)F)c2)cc1", "target": "SIRT6", "test": "enzyme activity, inhibitor, fluorescence", "setting": "100 µM", "inhibition [%]": 97.6}
{"SMILES": "CN1CC(Oc2cnc(C#N)cc2-c2ccn3nc(NC(=O)C4CC4)cc3c2)C1", "target": "[Pyruvate dehydrogenase (acetyl-transferring)] kinase isozyme 4, mitochondrial (PDK4, Homo sapiens, UniProt Q16654)", "test": "enzyme activity, inhibitor", "setting": "1 µM", "inhibition [%]": 2}
{"SMILES": "O=C(Nc1ccc(S(=O)(=O)N2CCC(Cl)CC2)cc1)c1ccc([N+](=O)[O-])o1", "target": "PTAFR", "test": "ligand displacement, radioligand", "setting": "10 µM", "inhibition [%]": 39}
{"SMILES": "O=C(c1ccc(F)cc1)N(Cc1ccccc1)C1CCCCC1", "target": "PTAFR", "test": "cell-free assay", "setting": "10 µM", "inhibition [%]": 6}
{"SMILES": "OC(CCN1CCN(c2ccc(C(F)(F)F)cc2)CC1)c1csc2ccc(F)cc12 (centres unmarked)", "target": "Plasmepsin II", "test": "enzyme activity, inhibitor", "setting": "5 µM", "inhibition [%]": 0}
{"SMILES": "CN(C)C1CCN(CC#Cc2nn(C3CCCC3)c3nc(NCc4ccccc4)ncc23)C1 (centres unmarked)", "target": "Serine/threonine-protein kinase pim-1 (PIM1, Homo sapiens, UniProt P11309)", "test": "enzyme activity, inhibitor, FRET", "setting": "10 µM", "inhibition [%]": 2}
